One experiment deals with Pseudomonas aeruginosa. The experiment in a line: Antimicrobial activity against Pseudomonas aeruginosa after 24 hrs by two-fold serial dilution method. The experiment is classed as functional. In outline:
(§1)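 MIC read by broth microdilution in microdilution plates.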

A further experiment concerns Shigella dysenteriae. The experiment in a line: Antimicrobial activity against Shigella dysenteriae after 24 hrs by two-fold serial dilution method. The experiment is classed as functional.
In experiment [1] the test system is Escherichia coli. Kind of experiment: Antimicrobial activity against Escherichia coli DH52 after 24 hrs by two-fold serial dilution method. The experiment is classed as functional. To be noted: DH52, 24 h.
Experiment [2] has as its system Staphylococcus aureus. The experiment in a line: Antimicrobial activity against Staphylococcus aureus ATCC 25923 after 24 hrs by two-fold serial dilution method. The experiment is classed as functional. To be noted: ATCC 25923, 24 h.
The next experiment has as its system Candida albicans. The experiment in a line: Antimicrobial activity against Candida albicans after 24 hrs by two-fold serial dilution method. The experiment is classed as functional. In outline: as §1
The test system of experiment [3] is Staphylococcus aureus. Kind of experiment: Antimicrobial activity against methicillin-resistant Staphylococcus aureus N315 after 24 hrs by two-fold serial dilution method. The class given is functional. To be noted: N315, 24 h.
A further experiment deals with Bacillus subtilis. The experiment in a line: Antimicrobial activity against Bacillus subtilis after 24 hrs by two-fold serial dilution method. The experiment is classed as functional. In outline:
as §1

Experiment [4] deals with Escherichia coli. Kind of experiment: Ratio of chloromycin MIC to compound MIC for Escherichia coli DH52 after 24 hrs by two-fold serial dilution method. The class given is functional.
For a further experiment, the system named is Micrococcus luteus. The experiment in a line: Antimicrobial activity against Micrococcus luteus ATCC 4698 after 24 hrs by two-fold serial dilution method. The class given is functional. The following applies: ATCC 4698, 24 h.
Experiment [5] relates to Aspergillus flavus. The experiment in a line: Antimicrobial activity against Aspergillus flavus after 24 hrs by two-fold serial dilution method. The experiment is classed as functional. In outline: as §1
Experiment [6] in a line: Antimicrobial activity against Bacillus proteus after 24 hrs by two-fold serial dilution method. The experiment is classed as functional. Put shortly: as §1
Another experiment concerns Saccharomyces cerevisiae. Kind of experiment: Antimicrobial activity against Saccharomyces cerevisiae by two-fold serial dilution method. The experiment is classed as functional. Put shortly: as §1
Experiment [7] has as its system DNA. The experiment in a line: Competitive binding affinity to calf thymus DNA at 0.25 to 2 x 10^-5 mol/L by UV spectroscopy in presence of neutral red. The experiment is classed as nucleic-acid assay. The following applies: Bos taurus.
Experiment [8] deals with DNA. The experiment in a line: Binding affinity to calf thymus DNA by UV-vis spectroscopy. The experiment is classed as nucleic-acid assay. To be noted: Bos taurus. Put shortly:
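UV-vis absorption spectra of calf thymus DNA recorded with increasing concentrations of test compound. The DNA band at 260 nm was monitored for changes in intensity and wavelength.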

For experiment [9], the system named is Aspergillus flavus. Kind of experiment: Ratio of fluconazole MIC to compound MIC for Aspergillus flavus after 24 hrs by two-fold serial dilution method. The class given is functional.

Values after ≈ are worked out from the molar mass of the structure shown. Active and inactive are the calls of the source. The calls are words filed in the database; no cut-off is given here.

Data on ten compounds can be found in ChEMBL document CHEMBL3098102, “1,2,3-Triazole-derived naphthalimides as a novel type of potential antimicrobial agents: synthesis, antimicrobial activity, interaction with calf thymus DNA and human serum albumin” (Bioorg Med Chem Lett, 2014).

A word on the MIC: it is the lowest concentration found to suppress growth. A low value points to inhibition by little substance. With `Cl.Cl.Cl.Cl.Cl.Cl.O=C1c2cccc3c(Br)ccc(c23)C(=O)N1N(Cc1cn(Cc2ccc(Cl)c(Cl)c2)nn1)Cc1cn(Cc2ccc(Cl)c(Cl)c2)nn1`, the MIC against Pseudomonas aeruginosa was 256 µg/mL; in the experiment on Shigella dysenteriae, over 512 µg/mL; against Escherichia coli [1], 0.5 µg/mL; in the experiment with Staphylococcus aureus [2] it was 256 µg/mL; against Candida albicans, 256 µg/mL; with Staphylococcus aureus [3], 256 µg/mL. Further, the MIC was 512 µg/mL against Bacillus subtilis; 512 µg/mL against Micrococcus luteus; over 512 µg/mL in the experiment with Aspergillus flavus [5]; 256 µg/mL in [6]; 32 µg/mL in the experiment with Saccharomyces cerevisiae. In addition, the Ratio in the experiment with Escherichia coli [4] is listed as 2.
Take `Cl.Cl.Cl.Cl.O=C1c2cccc3c(Br)ccc(c23)C(=O)N1N(Cc1cn(Cc2ccc(Cl)cc2)nn1)Cc1cn(Cc2ccc(Cl)cc2)nn1`: the MIC in the experiment on Pseudomonas aeruginosa was 512 µg/mL; against Shigella dysenteriae it was 256 µg/mL; in the experiment with Escherichia coli [1], 2 µg/mL; in the experiment on Staphylococcus aureus [2] it was 256 µg/mL; in the experiment on Candida albicans, over 512 µg/mL; in the experiment on Staphylococcus aureus [3], 512 µg/mL. Besides, the MIC was 256 µg/mL against Bacillus subtilis; 32 µg/mL in the experiment with Micrococcus luteus; 256 µg/mL with Aspergillus flavus [5]; over 512 µg/mL in experiment [6]; over 512 µg/mL in the experiment on Saccharomyces cerevisiae. Further, the Ratio with Escherichia coli [4] turned out to be 2.
For `O=C1c2cccc3c(Br)ccc(c23)C(=O)N1N(Cc1cn(Cc2ccccc2Cl)nn1)Cc1cn(Cc2ccccc2Cl)nn1`, the MIC against Pseudomonas aeruginosa was over 512 µg/mL; in the experiment with Shigella dysenteriae, over 512 µg/mL; with Escherichia coli [1], 4 µg/mL (≈ 5.69 µM); against Staphylococcus aureus [2] it was over 512 µg/mL; in the experiment with Candida albicans, 64 µg/mL (≈ 91.1 µM); in the experiment on Staphylococcus aureus [3] it was 512 µg/mL (≈ 729 µM). Also, the minimum inhibitory concentration (MIC) in the experiment with Bacillus subtilis was over 512 µg/mL; in the experiment with Micrococcus luteus, 128 µg/mL (≈ 182 µM); against Aspergillus flavus [5] it was over 512 µg/mL; in [6], over 512 µg/mL; in the experiment with Saccharomyces cerevisiae it was over 512 µg/mL. The Ratio in the experiment on Escherichia coli [4] is on record as 2.
For `O=C1c2cccc3c(Br)ccc(c23)C(=O)N1N(Cc1cn(Cc2ccc(Cl)c(Cl)c2)nn1)Cc1cn(Cc2ccc(Cl)c(Cl)c2)nn1`, the outcome with DNA [7] was Active. This compound also displayed a K with DNA [8] of 2.34 ×10⁴ L/mol.
In the case of `CCCCCCCCn1cc(CN(Cc2cn(CCCCCCCC)nn2)N2C(=O)c3cccc4c(Br)ccc(c34)C2=O)nn1`, the MIC against Pseudomonas aeruginosa is 512 µg/mL (≈ 756 µM); with Shigella dysenteriae, over 512 µg/mL; with Escherichia coli [1], 512 µg/mL (≈ 756 µM); against Staphylococcus aureus [2], over 512 µg/mL; against Candida albicans it was over 512 µg/mL; in the experiment on Staphylococcus aureus [3], over 512 µg/mL. Further, the MIC against Bacillus subtilis was over 512 µg/mL; with Micrococcus luteus it was over 512 µg/mL; against Aspergillus flavus [5] it was 16 µg/mL (≈ 23.6 µM); in experiment [6], over 512 µg/mL; against Saccharomyces cerevisiae, over 512 µg/mL. Further, the Ratio in the experiment with Aspergillus flavus [9] is recorded as 16.
Turning to `Cl.Cl.Cl.Cl.O=C1c2cccc3c(Br)ccc(c23)C(=O)N1N(Cc1cn(Cc2cccc(Cl)c2)nn1)Cc1cn(Cc2cccc(Cl)c2)nn1`, the minimal inhibitory concentration (MIC) with Pseudomonas aeruginosa stood at 64 µg/mL; in the experiment with Shigella dysenteriae it was 512 µg/mL; in the experiment on Escherichia coli [1], 2 µg/mL; in the experiment with Staphylococcus aureus [2], 256 µg/mL; in the experiment on Candida albicans, 16 µg/mL; in the experiment with Staphylococcus aureus [3], 256 µg/mL. The MIC with Bacillus subtilis is 256 µg/mL; in the experiment on Micrococcus luteus, over 512 µg/mL; in the experiment on Aspergillus flavus [5], over 512 µg/mL; in experiment [6], 512 µg/mL; against Saccharomyces cerevisiae, 64 µg/mL. Also, the Ratio in the experiment on Escherichia coli [4] amounted to 2.
Take `Cl.Cl.Cl.Cl.Cl.Cl.O=C1c2cccc3c(Br)ccc(c23)C(=O)N1N(Cc1cn(Cc2ccc(Cl)cc2Cl)nn1)Cc1cn(Cc2ccc(Cl)cc2Cl)nn1`: the MIC was over 512 µg/mL with Pseudomonas aeruginosa; over 512 µg/mL in the experiment with Shigella dysenteriae; 4 µg/mL against Escherichia coli [1]; over 512 µg/mL with Staphylococcus aureus [2]; over 512 µg/mL with Candida albicans; over 512 µg/mL with Staphylococcus aureus [3]. The MIC is over 512 µg/mL against Bacillus subtilis; 256 µg/mL against Micrococcus luteus; 32 µg/mL with Aspergillus flavus [5]; over 512 µg/mL in [6]; over 512 µg/mL with Saccharomyces cerevisiae. Also, the Ratio with Escherichia coli [4] was 2.
`Cl.Cl.Cl.Cl.O=C1c2cccc3c(Br)ccc(c23)C(=O)N1N(Cc1cn(Cc2ccccc2Cl)nn1)Cc1cn(Cc2ccccc2Cl)nn1`: the MIC in the experiment with Pseudomonas aeruginosa was over 512 µg/mL; against Shigella dysenteriae, over 512 µg/mL; with Escherichia coli [1] it was 4 µg/mL; in the experiment with Staphylococcus aureus [2], over 512 µg/mL; in the experiment on Candida albicans it was 64 µg/mL; in the experiment with Staphylococcus aureus [3], 512 µg/mL. In addition, the MIC with Bacillus subtilis was over 512 µg/mL; with Micrococcus luteus, 128 µg/mL; with Aspergillus flavus [5], over 512 µg/mL; in experiment [6] it was over 512 µg/mL; against Saccharomyces cerevisiae it was over 512 µg/mL. In the experiment on Escherichia coli [4], the Ratio came to 2.
On to `CCCCCCCCn1cc(CN(Cc2cn(CCCCCCCC)nn2)N2C(=O)c3cccc4c(Br)ccc(c34)C2=O)nn1.Cl.Cl`, for which the MIC in the experiment on Pseudomonas aeruginosa was 512 µg/mL; against Shigella dysenteriae it was over 512 µg/mL; in the experiment with Escherichia coli [1], 512 µg/mL; against Staphylococcus aureus [2], over 512 µg/mL; against Candida albicans, over 512 µg/mL; in the experiment with Staphylococcus aureus [3], over 512 µg/mL. The minimum inhibitory concentration (MIC) is over 512 µg/mL against Bacillus subtilis; over 512 µg/mL against Micrococcus luteus; 16 µg/mL in the experiment on Aspergillus flavus [5]; 512 µg/mL in [6]; over 512 µg/mL against Saccharomyces cerevisiae. Moreover, the Ratio with Aspergillus flavus [9] came out at 16.
Regarding `O=C1c2cccc3c(Br)ccc(c23)C(=O)N1N(Cc1cn(Cc2ccc(Cl)cc2Cl)nn1)Cc1cn(Cc2ccc(Cl)cc2Cl)nn1`, the minimal inhibitory concentration (MIC) with Pseudomonas aeruginosa was over 512 µg/mL; against Shigella dysenteriae, over 512 µg/mL; against Escherichia coli [1], 8 µg/mL (≈ 10.4 µM); in the experiment on Staphylococcus aureus [2], over 512 µg/mL; with Candida albicans, over 512 µg/mL; in the experiment on Staphylococcus aureus [3], over 512 µg/mL. In addition, the MIC is over 512 µg/mL against Bacillus subtilis; 256 µg/mL (≈ 332 µM) with Micrococcus luteus; 32 µg/mL (≈ 41.5 µM) in the experiment on Aspergillus flavus [5]; over 512 µg/mL in experiment [6]; over 512 µg/mL against Saccharomyces cerevisiae. Also, in the experiment on Escherichia coli [4], the Ratio came to 2.
